System: Fibroblast
Experiment: Multiplex assay against human fibroblast
Assay type: toxicity, cell-based
Method in brief: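 Cells were classed with CellPathfinder machine-learning gating, first as Hoechst high-intensity objects or normal cells, then (normal cells) as healthy, pyknosed or fragmented nuclei, and finally (pyknosed cells) as mitotic or apoptotic. Staining of live cells at seeding used Hoechst33342, BioTracker Green Microtubule Cytoskeleton Dye, MitoTracker Red and Annexin V Alexa Fluor 680, with imaging on a CQ1 microscope at 37°C and 5% CO2 after compound addition. Tubulin, mitochondrial-mass and membrane-permeability phenotypes are per cents of healthy-nucleus cells.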

[1] = 12 h, 1 µM, compound concentration 1 uM, replicate 1
[2] = 12 h, 1 µM, compound concentration 1 uM, replicate 2
[3] = 12 h, 10 µM, compound concentration 10 uM, replicate 1
[4] = 12 h, 10 µM, compound concentration 10 uM, replicate 2
[5] = 24 h, 1 µM, compound concentration 1 uM, replicate 1
[6] = 24 h, 1 µM, compound concentration 1 uM, replicate 2
[7] = 24 h, 10 µM, compound concentration 10 uM, replicate 1
[8] = 24 h, 10 µM, compound concentration 10 uM, replicate 2
[9] = 48 h, 1 µM, compound concentration 1 uM, replicate 1
[10] = 48 h, 1 µM, compound concentration 1 uM, replicate 2
[11] = 48 h, 10 µM, compound concentration 10 uM, replicate 1
[12] = 48 h, 10 µM, compound concentration 10 uM, replicate 2

O=C(NCC(=O)N1CC[C@H](N[C@H]2CC[C@@](O)(c3ccc(-c4ncccn4)cn3)CC2)C1)c1cccc(C(F)(F)F)c1 [PF-4136309]
Population Apoptotic (%) [1]: 53%
Population Fragmented Nuclei (%) [1]: 13%
Population Healthy Nuclei (%) [1]: 63%
Population Hoechst High Intensity Objects (%) [1]: 2%
Population Membrane Permeable-Phenotype (%) [1]: 1%
Population Mitochondria Different-Phenotype (%) [1]: 4%
Population Mitotic Cells (%) [1]: 46%
Population Normal (%) [1]: 97%
Population Pyknosed Nuclei (%) [1]: 23%
Population Tubulin-Different-Phenotype (%) [1]: 28%
Total Cell Count [1]: 142
Population Apoptotic (%) [2]: 22%
Population Fragmented Nuclei (%) [2]: 25%
Population Healthy Nuclei (%) [2]: 52%
Population Hoechst High Intensity Objects (%) [2]: 5%
Population Membrane Permeable-Phenotype (%) [2]: 13%
Population Mitochondria Different-Phenotype (%) [2]: 7%
Population Mitotic Cells (%) [2]: 77%
Population Normal (%) [2]: 94%
Population Pyknosed Nuclei (%) [2]: 21%
Population Tubulin-Different-Phenotype (%) [2]: 60%
Total Cell Count [2]: 152
Population Apoptotic (%) [3]: 60%
Population Fragmented Nuclei (%) [3]: 18%
Population Healthy Nuclei (%) [3]: 69%
Population Hoechst High Intensity Objects (%) [3]: 2%
Population Membrane Permeable-Phenotype (%) [3]: 0%
Population Mitochondria Different-Phenotype (%) [3]: 11%
Population Mitotic Cells (%) [3]: 40%
Population Normal (%) [3]: 97%
Population Pyknosed Nuclei (%) [3]: 12%
Population Tubulin-Different-Phenotype (%) [3]: 46%
Total Cell Count [3]: 210
Population Apoptotic (%) [4]: 25%
Population Fragmented Nuclei (%) [4]: 24%
Population Healthy Nuclei (%) [4]: 52%
Population Hoechst High Intensity Objects (%) [4]: 5%
Population Membrane Permeable-Phenotype (%) [4]: 4%
Population Mitochondria Different-Phenotype (%) [4]: 6%
Population Mitotic Cells (%) [4]: 75%
Population Normal (%) [4]: 94%
Population Pyknosed Nuclei (%) [4]: 23%
Population Tubulin-Different-Phenotype (%) [4]: 44%
Total Cell Count [4]: 128
Population Apoptotic (%) [5]: 61%
Population Fragmented Nuclei (%) [5]: 14%
Population Healthy Nuclei (%) [5]: 60%
Population Hoechst High Intensity Objects (%) [5]: 2%
Population Membrane Permeable-Phenotype (%) [5]: 1%
Population Mitochondria Different-Phenotype (%) [5]: 4%
Population Mitotic Cells (%) [5]: 38%
Population Normal (%) [5]: 97%
Population Pyknosed Nuclei (%) [5]: 25%
Population Tubulin-Different-Phenotype (%) [5]: 32%
Total Cell Count [5]: 139
Population Apoptotic (%) [6]: 45%
Population Fragmented Nuclei (%) [6]: 33%
Population Healthy Nuclei (%) [6]: 52%
Population Hoechst High Intensity Objects (%) [6]: 4%
Population Membrane Permeable-Phenotype (%) [6]: 16%
Population Mitochondria Different-Phenotype (%) [6]: 1%
Population Mitotic Cells (%) [6]: 55%
Population Normal (%) [6]: 95%
Population Pyknosed Nuclei (%) [6]: 14%
Population Tubulin-Different-Phenotype (%) [6]: 52%
Total Cell Count [6]: 148
Population Apoptotic (%) [7]: 36%
Population Fragmented Nuclei (%) [7]: 15%
Population Healthy Nuclei (%) [7]: 72%
Population Hoechst High Intensity Objects (%) [7]: 3%
Population Membrane Permeable-Phenotype (%) [7]: 0%
Population Mitochondria Different-Phenotype (%) [7]: 10%
Population Mitotic Cells (%) [7]: 63%
Population Normal (%) [7]: 96%
Population Pyknosed Nuclei (%) [7]: 11%
Population Tubulin-Different-Phenotype (%) [7]: 34%
Total Cell Count [7]: 203
Population Apoptotic (%) [8]: 30%
Population Fragmented Nuclei (%) [8]: 29%
Population Healthy Nuclei (%) [8]: 48%
Population Hoechst High Intensity Objects (%) [8]: 2%
Population Membrane Permeable-Phenotype (%) [8]: 6%
Population Mitochondria Different-Phenotype (%) [8]: 4%
Population Mitotic Cells (%) [8]: 70%
Population Normal (%) [8]: 97%
Population Pyknosed Nuclei (%) [8]: 22%
Population Tubulin-Different-Phenotype (%) [8]: 52%
Total Cell Count [8]: 139
Population Apoptotic (%) [9]: 58%
Population Fragmented Nuclei (%) [9]: 26%
Population Healthy Nuclei (%) [9]: 49%
Population Hoechst High Intensity Objects (%) [9]: 2%
Population Membrane Permeable-Phenotype (%) [9]: 2%
Population Mitochondria Different-Phenotype (%) [9]: 2%
Population Mitotic Cells (%) [9]: 41%
Population Normal (%) [9]: 97%
Population Pyknosed Nuclei (%) [9]: 24%
Population Tubulin-Different-Phenotype (%) [9]: 27%
Total Cell Count [9]: 149
Population Apoptotic (%) [10]: 50%
Population Fragmented Nuclei (%) [10]: 36%
Population Hoechst High Intensity Objects (%) [10]: 4%
Population Membrane Permeable-Phenotype (%) [10]: 7%
Population Mitochondria Different-Phenotype (%) [10]: 4%
Population Mitotic Cells (%) [10]: 50%
Population Normal (%) [10]: 95%
Population Pyknosed Nuclei (%) [10]: 13%
Population Tubulin-Different-Phenotype (%) [10]: 46%
Total Cell Count [10]: 137
Population Apoptotic (%) [11]: 47%
Population Fragmented Nuclei (%) [11]: 18%
Population Healthy Nuclei (%) [11]: 72%
Population Hoechst High Intensity Objects (%) [11]: 6%
Population Membrane Permeable-Phenotype (%) [11]: 0%
Population Mitochondria Different-Phenotype (%) [11]: 15%
Population Mitotic Cells (%) [11]: 52%
Population Normal (%) [11]: 93%
Population Pyknosed Nuclei (%) [11]: 9%
Population Tubulin-Different-Phenotype (%) [11]: 47%
Total Cell Count [11]: 195
Population Apoptotic (%) [12]: 63%
Population Fragmented Nuclei (%) [12]: 31%
Population Healthy Nuclei (%) [12]: 52%
Population Membrane Permeable-Phenotype (%) [12]: 6%
Population Mitochondria Different-Phenotype (%) [12]: 6%
Population Mitotic Cells (%) [12]: 36%
Population Pyknosed Nuclei (%) [12]: 15%
Population Tubulin-Different-Phenotype (%) [12]: 54%
Total Cell Count [12]: 129
